# Screens (PubChem)
# eIF4H inh = inhibitors of RNA binding by human eIF4H. Q15056. eIF4H fluorescence polarization binding assay. inhibition, % at 35 µM. 290,000 tested, 0.94% active;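 also: calls also rest on retests at 20 µM and on dose response follow-up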
# PABP FP inh = PABP-poly(A) binding inhibition | PABP-poly(A) RNA binding, fluorescence polarization | inhibition, % at 35 µM | 290,000 tested, 1% active | AID 2014;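 also: calls also rest on retests at 20 µM and on dose response follow-up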
# Target sequence (P11940 whole entry, looked up): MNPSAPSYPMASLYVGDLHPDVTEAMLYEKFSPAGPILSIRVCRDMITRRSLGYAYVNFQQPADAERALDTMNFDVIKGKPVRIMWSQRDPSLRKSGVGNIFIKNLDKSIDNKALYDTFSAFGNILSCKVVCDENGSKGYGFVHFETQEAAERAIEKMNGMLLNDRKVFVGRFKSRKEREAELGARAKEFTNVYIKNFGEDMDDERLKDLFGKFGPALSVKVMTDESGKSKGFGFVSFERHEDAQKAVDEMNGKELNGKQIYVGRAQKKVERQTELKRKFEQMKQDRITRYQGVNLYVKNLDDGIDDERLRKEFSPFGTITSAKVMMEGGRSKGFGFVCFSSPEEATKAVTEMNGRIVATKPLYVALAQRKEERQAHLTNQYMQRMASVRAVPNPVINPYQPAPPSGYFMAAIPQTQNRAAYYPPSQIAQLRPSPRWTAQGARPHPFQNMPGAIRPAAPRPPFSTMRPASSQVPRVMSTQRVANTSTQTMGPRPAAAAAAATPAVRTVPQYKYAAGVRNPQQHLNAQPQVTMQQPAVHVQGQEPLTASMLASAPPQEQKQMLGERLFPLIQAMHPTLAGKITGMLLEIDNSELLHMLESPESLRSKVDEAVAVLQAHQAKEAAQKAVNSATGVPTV
# DNA FID counter = displaces DNA intercalator in HCV helicase counter-screen | DNA fluorescent intercalator displacement, fluorescence | inhibition, % at 7.9 µM | 290,000 tested, 0.17% active | AID 1845; in the data active = inhibition above about 37%;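 also: 0% = vehicle and 100% = reference compound; higher means more ethidium bromide displaced from hairpin DNA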
# NS3 helicase inh = blocks Hepatitis C virus NS3 helicase unwinding; NS3 helicase DNA unwinding, Cy5 molecular beacon fluorescence; inhibition, % at 10.9 µM; 290,000 tested, 0.56% active; AID 1800;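 active = inhibition above the mean of all tested compounds plus 3 SD, set per campaign, cut at about 35% in these data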;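 also: 0% = DMSO wells and 100% = thioflavine S control wells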
#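 System: Hepatitis C virus NS3 helicase domain fragment enzyme | Reagent: Annealed dual-labelled DNA beacon duplex, ATP-started | Compound dosing: 10.9 µM single point, 0.8% DMSO | Incubation: 1 h reaction at 25 °C, ATP-initiated | Technique: Cy5 fluorescence | Evaluation: Percent inhibition from t60/t0 fluorescence ratio | Benchmarks: Low DMSO, high thioflavine S at 110 µM | Replication: Singlicate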
# MLLE-PAM2 inh = blocks PAM2 peptide binding to the PABP1 MLLE domain | P11940 | GST-MLLE / FITC-PAM2 fluorescence polarization | inhibition, % at 20 µM | 360,000 tested, 0.36% active | AID 588489; in the data active = inhibition above about 35%, passing the limit was not always enough;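 also: plate controls were DMSO wells with GST-MLLE for no effect and wells lacking GST-MLLE protein for full effect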
# core dimer inh = HCV core protein dimerization inhibition; TR-FRET GST/Flag-core106 dimerization, 1536-well; inhibition, % at 5 µM; 300,000 tested, 0.33% active; AID 1899;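 active = inhibition above the mean of all tested compounds plus 3 SD, set per screening campaign, cut at about 45% in these data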
#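 Material: GST/Flag-tagged HCV core106 proteins. Incubation: 4 h, 22.5 °C incubation. Read-out basis: inhibition (%) from 671 over 617 nm ratio. Measured by: TR-FRET, excitation 340 nm, emission 617 and 671 nm.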
# * marks the source's active call; other numbers are inactive results; ? = inconclusive; . = no result shown; + = active, no number; ! = not active in a repeat. Compounds with a hit are over-represented: about 2% of the library has one in this group of screens. Unless noted, no rule for the calls is given here.
SMILES,eIF4H inh,PABP FP inh,DNA FID counter,NS3 helicase inh,MLLE-PAM2 inh,core dimer inh
CC(C)c1ccc(N2C(=O)NC(=O)/C(=C/c3cnc(-c4ccccc4)nc3)C2=O)cc1,54,+,-15,21,7,7
O=C(NC(=S)N1C[C@H]2C[C@H](C1)c1cccc(=O)n1C2)c1ccc(Cl)cc1,4,2,-9,2,42*,1
CC(C)c1ccc(N2C(=O)CC(=O)NC2=O)cc1,?,18*,-10,2,-47,10
CCCCCn1c(=O)c(C(=O)NC(C)c2ccccc2)c(O)c2ccccc21 (stereo unspecified),2,6,-5,-5,-5,-3
c1cncc(C2Nc3cccc4cccc(c34)N2)c1,92*,60*,-4,-9,18,2
CCc1ccccc1N1C(=O)NC(=O)/C(=C\c2cc(C)n(C)c2C)C1=O,66*,?,-23,19,-4,0
COc1ccc(Cn2c(N)c(C(=O)NCc3ccco3)c3nc4ccccc4nc32)cc1OC,12,8,-34,19,-30,30
CCOC(=O)C1SC2(C(F)(F)F)CC1(O)c1c(C)cc(C)nc1O2 (stereo unspecified),-7,-7,-3,4,60*,-2
Cc1ccc2n1Cc1cnnn1-c1ccccc1-2,.,.,.,.,7,.
O=S(=O)(c1ccccc1)N1CCN2CCCC2C1 (stereo unspecified),96*,82*,0,5,4,9
Cc1cc(/C=C2\C(=O)NC(=O)N(c3ccccc3F)C2=O)c(C)n1-c1cc(C(=O)O)cc(C(=O)O)c1,65,47*,-3,27,16,-11
Cn1cccc1/C=C1/C(=O)NC(=O)N(Cc2ccc(F)cc2)C1=O,?,22*,-11,33,-20,-2
O=C(N/N=C/c1c(O)n(Cc2ccco2)c(=O)[nH]c1=O)c1ccccc1O,53*,26,-20,12,-57,1
O=c1[nH]c(=O)n(Cc2ccco2)c(O)c1C=NCc1cccs1,0,1,-4,2,-2,-1
COc1c(OP2(=S)OCC(C)(C)CO2)cnn(C2CCCCC2)c1=O,.,.,.,.,-4,.
C=CCn1c(O)c(C(C)=NCCc2c[nH]c3ccccc23)c(=O)[nH]c1=O,1,7,-15,10,-12,-3
COC(=O)C1=C(c2ccc(Cl)c(C(F)(F)F)c2)C[C@@H]2CC[C@H]1N2C(=O)NCCOc1ccc(OC)cc1,.,.,.,.,7,.
O=C1NC(=S)N(c2ccc(F)cc2)C(=O)/C1=C/c1ccco1,50,48,-8,35,.,77*
C=CCn1c(O)c(C(C)=O)c(=O)[nH]c1=O (tested in a mixture with another compound),14,-11,0,0,-17,-4
C[n+]1c(-c2ccccc2)c2cc(N)ccc2c2ccc(N)cc21,?,?,38*,34,113,-71
O=C(OCc1ccccc1)N1CCC2CC1c1cc(N3Cc4ccccc4-n4nncc4C3)ccc12 (stereo unspecified),.,.,.,.,6,.
O=C1C=C2c3ccccc3CC(C(=O)O)C2CC1 (stereo unspecified),.,.,.,.,-9,.
Cc1ccc(N2C(=O)NC(=O)/C(=C\c3cnc(-c4ccccc4)nc3)C2=O)cc1,58*,-6,-17,7,-2,2
CC(C)n1c(O)c(C=NCc2cccnc2)c(=O)[nH]c1=S,-8,-6,-5,1,1,-5
C1=C(c2c[nH]c3ccccc23)CCNC1,95*,82*,-1,-4,.,-12
SMILES,eIF4H inh,PABP FP inh,DNA FID counter,NS3 helicase inh,MLLE-PAM2 inh,core dimer inh
CCN(CC)c1ccc(N=Cc2c(O)n(-c3cc(OC)ccc3OC)c(=O)[nH]c2=O)cc1,99*,0.1*,-23,36,-96,-4
COC(=O)C1=C(c2ccc(F)cc2OCc2ccccc2)C[C@@H]2CC[C@H]1N2C(=O)NCc1cc(C)oc1C(F)(F)F,.,.,.,.,5,.
Cn1cccc1/C=C1/C(=O)NC(=O)N(Cc2ccccc2)C1=O,?,-9,-23,18,-10,-7
C[n+]1c2ccccc2nc2ccc(NCCO)cc21,46,76*,-105,21,29,-102
CC(C)(C)n1nnnc1C(C1CC1)N1CCC(n2c(=O)[nH]c3ccccc32)CC1 (stereo unspecified),.,.,.,.,12,.
Cc1cc(/C=C2\C(=O)NC(=O)N(c3ccccc3)C2=O)c(C)n1-c1ccc(C(=O)O)c(Cl)c1,100,31*,-29,12,10,.
O=[N+]([O-])c1ccc(OP(=O)(O)Oc2ccc([N+](=O)[O-])cc2)cc1,.,.,.,.,-3,.
O=[N+]([O-])c1cc(-c2ccc([As](=O)(O)O)cc2)ccc1[As](=O)(O)O,?,?,-2,-2,.,.
Cc1ccc(-n2c(C)cc(/C=C3/C(=O)NC(=O)N(C)C3=O)c2C)cc1,?,3,-17,4,-17,18
CN1CCN(c2ccc([N+](=O)[O-])c(N/N=C3\CN4CCC3CC4)c2)CC1,-6,-15,42*,-2,0,7
O=c1[nH]c(O)c(C=Nc2ccccc2Oc2ccccc2)c(=O)[nH]1,-12,-5,-12,-1,-14,-3
C=CCn1c(O)c(C=Nc2ccc(N(CC)CC)cc2)c(=O)[nH]c1=O,54*,62*,-8,29,-6,0
Cc1cc(/C=C2/C(=O)NC(=O)N(C)C2=O)c(C)n1-c1ccccc1,69,65*,-14,5,-12,-1
Cn1cc(C(=O)N2CCCCC2)c2ccccc21,4,-14,-11,-13,-6,-1
Cc1cccc(N2C(=O)CC(=O)NC2=O)c1,69*,37,-11,14,-29,0
O=c1c2ccccc2[se]n1-c1ccccc1,-2,7,-1,-1,37*,-25
Cc1ccc(/C=C2\C(=O)NC(=O)N(CCc3ccc(F)cc3)C2=O)o1,?,+,-25,32,-46,17
Cn1cc(NC(=O)CCl)cn1,1.5*,68,1,3,7,13
CC(C)CN1Cc2cc(-c3ccccc3)ccc2-n2nncc2C1,.,.,.,.,1,.
Cc1nn(Cc2ccccc2)c(C)c1C(=O)O,-7,-5,-2,-1,-9,1
Nc1c(C(=O)NCc2ccco2)c2nc3ccccc3nc2n1CCN1CCCCC1,72*,104*,9,-1,-48,10
Cc1cc(/C=C2\C(=O)NC(=O)N(c3ccc(F)cc3)C2=O)c(C)n1-c1ccc(C(=O)O)cc1,25,51*,-26,15,-2,3
